Measured values from different studies.
Compare with care: the assays were run in different laboratories.
CNR2: Cannabinoid receptor 2 (CNR2, Homo sapiens, UniProt P34972)
BRD9: Bromodomain-containing protein 9 (BRD9, Homo sapiens, UniProt Q9H8M2)
PKMYT1: Membrane-associated tyrosine- and threonine-specific cdc2-inhibitory kinase (PKMYT1, Homo sapiens, UniProt Q99640)

CN(C)CCOC(=O)COc1ccc(Cl)cc1
inhibition (CNR2; ligand displacement, radioligand; 1 µM, cell membranes): -3.85%

Cc1cc(O)c(-c2ccc([C@@H](C)CN(C)C)cc2)c2c1[nH]c(=O)c1sccc12
inhibition (Phosphatidylinositol 5-phosphate 4-kinase type-2 alpha (PIP4K2A, Homo sapiens, UniProt P48426); enzyme activity, inhibitor; 0.1 µM): -0.0609%

NC/C(=C\F)COc1cccc(Cn2c(=S)[nH]c(=O)c3[nH]cnc32)c1
inhibition (Beta-2 adrenergic receptor (ADRB2, Homo sapiens, UniProt P07550); ligand displacement, radioligand; 10 µM): < 50%

CCC(=O)c1cc(-c2cc(OC)c(Cn3ccnc3)cc2OC)c2ccccn12
ΔTm (BRD9; thermal stability, DSF; 200 µM): 9.5 °C

Cc1ncc(-c2cc3cc(-c4c(C)ccc(O)c4C)cnc3[nH]2)cn1
inhibition (PKMYT1; cell-free assay, TR-FRET; 0.1235 µM): 97.2%

COc1cc(C(C)O)c(OC)cc1-c1cc(C(C)=O)n2ccccc12 (stereo not shown)
ΔTm (BRD9; thermal stability, DSF; 200 µM): 9.9 °C

CCCCC(=O)Nc1ccc(-c2ccc3ncn(CCC)c(=O)c3c2)cn1
remaining binding (PKMYT1; binding, competition with immobilised ligand; 0.5 µM): 86%

CCN(C)Cc1c(OC)cc(-c2cc(C(C)=O)n3ccccc23)cc1OC
ΔTm (BRD9; thermal stability, DSF; 200 µM): 15.5 °C

CCN1/C(=C/C(C)=O)Sc2ccc(F)cc21
inhibition (CNR2; ligand displacement, radioligand; 10 µM): 16.8%

C1=C/COCc2cc(ccc2OCCN2CCCC2)Nc2nccc(n2)-c2cccc(c2)COC/1
remaining binding (Cyclin-dependent kinase-like 3 (CDKL3, Homo sapiens, UniProt Q8IVW4); binding; 0.1 µM): 5.9%

COc1ccc2oc(-c3ccc4nc(N)oc4c3)c/c(=N\c3ccccc3NC(=O)CCN)c2c1
remaining binding (Activin receptor type-2A (ACVR2A, Homo sapiens, UniProt P27037); binding, competition with immobilised ligand; 1 µM): 109%

CC(=O)ON=C1C=CC(=C(C#N)c2ccccc2)C=C1
activity vs control (Serine/threonine-protein kinase haspin (HASPIN, Homo sapiens, UniProt Q8TF76); enzyme activity, inhibitor, ADP detection; 2 µM): 76%

COc1cc(C(C)(C)O)c(OC)cc1-c1cc(C(C)=O)n2ccccc12
ΔTm (BRD9; thermal stability, DSF; 200 µM): 10.5 °C
